{
  "source": "ChEMBL document CHEMBL2046306",
  "about": "“Synthesis of 6-substituted 9-methoxy-11H-indeno[1,2-c]quinoline-11-one derivatives as potential anticancer agents” (Bioorg Med Chem, 2012)",
  "key": {"NCI-H460 [1]": {"test_system": "NCI-H460", "experiment": "Antiproliferative activity against human NCI-H460 cells assessed as growth at 100 uM after 48 hrs by alamar blue assay", "type": "functional", "conditions": "NCI-H460, 48 h, read-out: Activity", "in_short": "(§1)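 Single-dose prescreen in a three-line NCI panel (NCI-H460, MCF7, SF-268). Cells were inoculated and preincubated on microtiter plates, then exposed to test agent at 100 μM for 48 h. Alamar blue end-point. Growth is expressed as percent of untreated control cells.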"}, "MCF7": {"test_system": "MCF7", "experiment": "Antiproliferative activity against human MCF7 cells assessed as growth at 100 uM after 48 hrs by alamar blue assay", "type": "functional", "conditions": "MCF7, 48 h, read-out: Activity", "in_short": "as §1"}, "SF-268": {"test_system": "SF-268", "experiment": "Antiproliferative activity against human SF268 cells assessed as growth at 100 uM after 48 hrs by alamar blue assay", "type": "functional", "conditions": "SF-268, 48 h, read-out: Activity", "in_short": "as §1"}, "CCRF-CEM": {"test_system": "CCRF-CEM", "experiment": "Growth inhibition of human CCRF-CEM cells after 48 hrs by sulforhodamine B assay", "type": "functional", "in_short": "(§2)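 NCI 60-line screen. Cells grown in RPMI 1640 with 5% FBS and 2 mM L-glutamine, seeded at 5000–40,000 cells/well, preincubated 24 h at 37 °C. Five 10-fold dilutions added, highest well concentration 10E-4 M. Incubated 48 h in 5% CO₂ at 100% humidity. Sulforhodamine B read-out by optical density; GI50 taken from dose-response curves versus control.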"}, "SR": {"test_system": "SR", "experiment": "Growth inhibition of human SR cells after 48 hrs by sulforhodamine B assay", "type": "functional", "in_short": "(§3)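 NCI 60-line screen. Cells grown in RPMI 1640 with 5% FBS and 2 mM L-glutamine, seeded at 5000-40,000 cells/well and preincubated 24 h at 37 °C. Compounds added at five 10-fold dilutions, highest well concentration 10E-4 M. Exposure 48 h in 5% CO2 at 100% humidity. Endpoint is sulforhodamine B with optical density read-out. GI50 is the concentration giving 50% growth inhibition versus control.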"}, "A549": {"test_system": "A549", "experiment": "Growth inhibition of human A549 cells after 48 hrs by sulforhodamine B assay", "type": "functional, cell-based", "conditions": "A549, 48 h", "in_short": "as §2"}, "HCT-116": {"test_system": "HCT-116", "experiment": "Growth inhibition of human HCT116 cells after 48 hrs by sulforhodamine B assay", "type": "functional", "conditions": "HCT-116, 48 h", "in_short": "as §2"}, "U-251": {"test_system": "U-251", "experiment": "Growth inhibition of human U251 cells after 48 hrs by sulforhodamine B assay", "type": "functional", "conditions": "U-251, 48 h", "in_short": "as §3"}, "SK-MEL-5": {"test_system": "SK-MEL-5", "experiment": "Growth inhibition of human SK-MEL-5 cells after 48 hrs by sulforhodamine B assay", "type": "functional", "conditions": "SK-MEL-5, 48 h", "in_short": "as §3"}, "IGROV-1": {"test_system": "IGROV-1", "experiment": "Growth inhibition of human IGROV1 cells after 48 hrs by sulforhodamine B assay", "type": "functional", "conditions": "IGROV-1, 48 h", "in_short": "as §2"}, "DU-145": {"test_system": "DU-145", "experiment": "Growth inhibition of human DU145 cells after 48 hrs by sulforhodamine B assay", "type": "functional", "conditions": "DU-145, 48 h", "in_short": "as §2"}, "[2]": {"experiment": "Growth inhibition of human Hs 578T cells after 48 hrs by sulforhodamine B assay", "type": "functional", "in_short": "as §2"}, "NCI-H460 [3]": {"test_system": "NCI-H460", "experiment": "Cell cycle arrest in human NCI-H460 cells assessed as accumulation at G1 phase at 1 uM after 24 hrs by propidium iodide staining-based flow cytometric analysis (reference value: 66.2 +/- 2.1%)", "type": "functional"}, "NCI-H460 [4]": {"test_system": "NCI-H460", "experiment": "Cell cycle arrest in human NCI-H460 cells assessed as accumulation at G1 phase at 5 uM after 24 hrs by propidium iodide staining-based flow cytometric analysis (reference value: 66.2 +/- 2.1%)", "type": "functional"}, "NCI-H460 [5]": {"test_system": "NCI-H460", "experiment": "Cell cycle arrest in human NCI-H460 cells assessed as accumulation at G1 phase at 10 uM after 24 hrs by propidium iodide staining-based flow cytometric analysis (reference value: 66.2 +/- 2.1%)", "type": "functional"}, "NCI-H460 [6]": {"test_system": "NCI-H460", "experiment": "Cell cycle arrest in human NCI-H460 cells assessed as accumulation at S phase at 1 uM after 24 hrs by propidium iodide staining-based flow cytometric analysis (reference value: 14.3 +/- 1.9%)", "type": "functional"}, "NCI-H460 [7]": {"test_system": "NCI-H460", "experiment": "Cell cycle arrest in human NCI-H460 cells assessed as accumulation at S phase at 5 uM after 24 hrs by propidium iodide staining-based flow cytometric analysis (reference value: 14.3 +/- 1.9%)", "type": "functional"}, "NCI-H460 [8]": {"test_system": "NCI-H460", "experiment": "Cell cycle arrest in human NCI-H460 cells assessed as accumulation at S phase at 10 uM after 24 hrs by propidium iodide staining-based flow cytometric analysis (reference value: 14.3 +/- 1.9%)", "type": "functional"}, "NCI-H460 [9]": {"test_system": "NCI-H460", "experiment": "Cell cycle arrest in human NCI-H460 cells assessed as accumulation at G2/M phase at 1 uM after 24 hrs by propidium iodide staining-based flow cytometric analysis (reference value: 18.6 +/- 1.7%)", "type": "functional"}, "NCI-H460 [10]": {"test_system": "NCI-H460", "experiment": "Cell cycle arrest in human NCI-H460 cells assessed as accumulation at G2/M phase at 5 uM after 24 hrs by propidium iodide staining-based flow cytometric analysis (reference value: 18.6 +/- 1.7%)", "type": "functional"}, "NCI-H460 [11]": {"test_system": "NCI-H460", "experiment": "Cell cycle arrest in human NCI-H460 cells assessed as accumulation at G2/M phase at 10 uM after 24 hrs by propidium iodide staining-based flow cytometric analysis (reference value: 18.6 +/- 1.7%)", "type": "functional"}, "NCI-H460 [12]": {"test_system": "NCI-H460", "experiment": "Induction of apoptosis in human NCI-H460 cells assessed as accumulation at sub-G1 phase at 1 uM after 24 hrs by propidium iodide staining-based flow cytometric analysis (reference value: 0.9 +/- 0.3%)", "type": "functional"}, "NCI-H460 [13]": {"test_system": "NCI-H460", "experiment": "Induction of apoptosis in human NCI-H460 cells assessed as accumulation at sub-G1 phase at 5 uM after 24 hrs by propidium iodide staining-based flow cytometric analysis (reference value: 0.9 +/- 0.3%)", "type": "functional"}, "NCI-H460 [14]": {"test_system": "NCI-H460", "experiment": "Induction of apoptosis in human NCI-H460 cells assessed as accumulation at sub-G1 phase at 10 uM after 24 hrs by propidium iodide staining-based flow cytometric analysis (reference value: 0.9 +/- 0.3%)", "type": "functional"}, "NCI-H460 [15]": {"test_system": "NCI-H460", "experiment": "Induction of apoptosis in human NCI-H460 cells assessed as cell shrinkage at 10 uM after 24 hrs by light microscopic analysis relative to control", "type": "functional, cell-based", "in_short": "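H460 cells exposed to DMSO or compound (1.0-10.0 μM) for 24 h at 37 °C, then photographed under a light microscope for morphology.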"}, "Nucleic Acid [16]": {"test_system": "Nucleic Acid", "experiment": "Binding affinity to Escherichia coli pBR322 assessed as DNA unwinding at 10 to 100 uM after 12 hrs by ethidium bromide staining-based agarose gel electrophoresis", "type": "nucleic-acid assay", "in_short": "(§4)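 Negatively supercoiled pBR322 plasmid (400 ng) incubated with the test compound in TE buffer, pH 8.0, for 12 h at room temperature. Loading buffer contained sarkosyl, bromophenol blue and glycerol. Samples run on 1% agarose at 6 V/cm for 2.5 h in TAE, pH 8.5. Ethidium bromide stain, imaged under UV; unwinding read as reduced mobility of form I DNA.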"}, "Nucleic Acid [17]": {"test_system": "Nucleic Acid", "experiment": "Binding affinity to Escherichia coli pBR322 assessed as DNA unwinding at 1000 uM after 12 hrs by ethidium bromide staining-based agarose gel electrophoresis", "type": "nucleic-acid assay", "in_short": "as §4"}, "NCI-H460 [18]": {"test_system": "NCI-H460", "experiment": "Induction of apoptosis in human NCI-H460 cells assessed as PARP cleavage after 24 hrs by Western blot analysis", "type": "functional, cell-based", "in_short": "(§5)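 Treated H460 cells washed in cold PBS and lysed 30 min on ice in Tris-HCl pH 7.5/NP-40 buffer with protease and phosphatase inhibitors. Lysate spun at 12,000g. Protein measured by Bradford; 20 µg resolved on 10% SDS-PAGE and transferred to PVDF. Blocked with 5% milk, then primary antibody 2 h and secondary 30 min. Detected by ECL for PARP, procaspase-3 and procaspase-8.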"}, "NCI-H460 [19]": {"test_system": "NCI-H460", "experiment": "Induction of apoptosis in human NCI-H460 cells assessed as induction of caspase 3 activity after 24 hrs by Western blot analysis", "type": "functional, cell-based", "in_short": "as §5"}, "NCI-H460 [20]": {"test_system": "NCI-H460", "experiment": "Induction of apoptosis in human NCI-H460 cells assessed as induction of caspase 8 activity after 24 hrs by Western blot analysis", "type": "functional, cell-based", "in_short": "as §5"}, "NCI-H460 [21]": {"test_system": "NCI-H460", "experiment": "Growth inhibition of human NCI-H460 cells after 48 hrs by sulforhodamine B assay", "type": "functional", "conditions": "NCI-H460, 48 h", "in_short": "as §2"}},
  "note": "Calls of active or inactive are those of the source. The rule behind the calls is not given here.",
  "data": [
    {"smiles": "COc1ccc2c(c1)C(=O)c1c-2c(NCCCN(C)C)nc2ccccc12", "values": [
      {"measurement": "growth at 100 µM", "setting": "NCI-H460 [1]", "value": 0, "unit": "%"},
      {"measurement": "growth at 100 µM", "setting": "MCF7", "value": 0, "unit": "%"},
      {"measurement": "growth at 100 µM", "setting": "SF-268", "value": 0, "unit": "%"},
      {"measurement": "GI50", "setting": "CCRF-CEM", "value": 3390, "unit": "nM"},
      {"measurement": "GI50", "setting": "SR", "value": 1100, "unit": "nM"},
      {"measurement": "GI50", "setting": "A549", "value": 1860, "unit": "nM"},
      {"measurement": "GI50", "setting": "HCT-116", "value": 1260, "unit": "nM"},
      {"measurement": "GI50", "setting": "U-251", "value": 1100, "unit": "nM"},
      {"measurement": "GI50", "setting": "SK-MEL-5", "value": 3890, "unit": "nM"},
      {"measurement": "GI50", "setting": "IGROV-1", "value": 6920, "unit": "nM"},
      {"measurement": "GI50", "setting": "DU-145", "value": 6610, "unit": "nM"},
      {"measurement": "GI50", "setting": "[2]", "value": 3720, "unit": "nM"},
      {"measurement": "Activity", "setting": "NCI-H460 [3]", "value": 58.1, "unit": "%"},
      {"measurement": "Activity", "setting": "NCI-H460 [4]", "value": 49.2, "unit": "%"},
      {"measurement": "Activity", "setting": "NCI-H460 [5]", "value": 41.4, "unit": "%"},
      {"measurement": "Activity", "setting": "NCI-H460 [6]", "value": 10.1, "unit": "%"},
      {"measurement": "Activity", "setting": "NCI-H460 [7]", "value": 9.1, "unit": "%"},
      {"measurement": "Activity", "setting": "NCI-H460 [8]", "value": 11.8, "unit": "%"},
      {"measurement": "Activity", "setting": "NCI-H460 [9]", "value": 28.1, "unit": "%"},
      {"measurement": "Activity", "setting": "NCI-H460 [10]", "value": 33.5, "unit": "%"},
      {"measurement": "Activity", "setting": "NCI-H460 [11]", "value": 21.5, "unit": "%"},
      {"measurement": "Activity", "setting": "NCI-H460 [12]", "value": 3.7, "unit": "%"},
      {"measurement": "Activity", "setting": "NCI-H460 [13]", "value": 8.2, "unit": "%"},
      {"measurement": "Activity", "setting": "NCI-H460 [14]", "value": 25.3, "unit": "%"},
      {"measurement": "Activity", "setting": "NCI-H460 [15]", "value": "Active"},
      {"measurement": "Activity", "setting": "Nucleic Acid [16]", "value": "Active"},
      {"measurement": "Activity", "setting": "Nucleic Acid [17]", "value": "inactive"},
      {"measurement": "Activity", "setting": "NCI-H460 [18]", "value": "Dose-dependent effect"},
      {"measurement": "Activity", "setting": "NCI-H460 [19]", "value": "Dose-dependent effect"},
      {"measurement": "Activity", "setting": "NCI-H460 [20]", "value": "Dose-dependent effect"},
      {"measurement": "GI50", "setting": "NCI-H460 [21]", "value": 1330, "unit": "nM"}
    ]}
  ]
}
